# Test results published in ChEMBL document CHEMBL1671676, “In vitro activity of nemonoxacin, a novel nonfluorinated quinolone, against 2,440 clinical isolates” (2009).
# Key:
# Format in all cases: functional
# Staphylococcus aureus [1] = assay: Antibacterial activity against methicillin-susceptible Staphylococcus aureus assessed as percent cumulative susceptible isolates at minimum inhibitory concentration of […] by CLSI broth microdilution method; parameters: scale not given: the % may be the effect or the level left
# Klebsiella pneumoniae [2] = assay: Antibacterial activity against Klebsiella pneumoniae assessed as percent cumulative susceptible isolates at minimum inhibitory concentration of 0.03 ug/ml by CLSI broth microdilution method; parameters: scale not given: the % may be the effect or the level left
# Staphylococcus aureus [3] = assay: Antibacterial activity against community-associated methicillin-resistant Staphylococcus aureus assessed as percent cumulative susceptible isolates at minimum inhibitory concentration of […] by CLSI broth microdilution method; parameters: scale not given: the % may be the effect or the level left
# [4] = test system: Staphylococcus epidermidis; assay: Antibacterial activity against methicillin-resistant Staphylococcus epidermidis assessed as percent cumulative susceptible isolates at minimum inhibitory concentration of […] by CLSI broth microdilution method; parameters: scale not given: the % may be the effect or the level left
# Enterobacter cloacae [5] = assay: Antibacterial activity against Enterobacter cloacae assessed as percent cumulative susceptible isolates at minimum inhibitory concentration of 0.5 ug/ml by CLSI broth microdilution method; parameters: scale not given: the % may be the effect or the level left
# Staphylococcus aureus [6] = assay: Antibacterial activity against hospital-associated methicillin-resistant Staphylococcus aureus assessed as percent cumulative susceptible isolates at minimum inhibitory concentration of 1 ug/ml by CLSI broth microdilution method; parameters: scale not given: the % may be the effect or the level left
# How it was run: (§1)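 Clinical isolates tested by CLSI broth microdilution using 96-well panels of doubling drug dilutions in cation-adjusted Mueller-Hinton broth with 5% lysed horse blood. MIC was read from these panels. Panel quality control used CLSI ATCC strains, including S. pneumoniae 49619, S. aureus 29213, E. faecalis 29212 and E. coli 25922. Cumulative percentages of isolates were tabulated at each MIC.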
# [7] = Ratio of fAUC (0 to 24 hrs) in in vitro PK/PD model at 750 mg to MIC for Staphylococcus aureus
# Enterococcus faecium = assay: Antibacterial activity against Enterococcus faecium assessed as percent cumulative susceptible isolates at minimum inhibitory concentration of 8 ug/ml by CLSI broth microdilution method; parameters: scale not given: the % may be the effect or the level left
# [8] = test system: Staphylococcus epidermidis; assay: Antibacterial activity against methicillin-susceptible Staphylococcus epidermidis assessed as percent cumulative susceptible isolates at minimum inhibitory concentration of 0.5 ug/ml by CLSI broth microdilution method; parameters: scale not given: the % may be the effect or the level left
# [9] = Ratio of fAUC (0 to 24 hrs) in in vitro PK/PD model at 750 mg to MIC for Streptococcus pneumoniae
# Staphylococcus aureus [10] = assay: Antibacterial activity against methicillin-susceptible Staphylococcus aureus assessed as percent cumulative susceptible isolates at minimum inhibitory concentration of <=0.008 ug/ml by CLSI broth microdilution method; parameters: scale not given: the % may be the effect or the level left
# Staphylococcus aureus [11] = assay: Antibacterial activity against non-levofloxacin susceptible Staphylococcus aureus assessed as percent cumulative susceptible isolates at minimum inhibitory concentration of 8 ug/ml by CLSI broth microdilution method; parameters: scale not given: the % may be the effect or the level left
# Pseudomonas aeruginosa [12] = assay: Antibacterial activity against Pseudomonas aeruginosa assessed as percent cumulative susceptible isolates at minimum inhibitory concentration of 4 ug/ml by CLSI broth microdilution method; parameters: scale not given: the % may be the effect or the level left
# Klebsiella pneumoniae [13] = assay: Antibacterial activity against Klebsiella pneumoniae assessed as percent cumulative susceptible isolates at minimum inhibitory concentration of <=[…] by CLSI broth microdilution method; parameters: scale not given: the % may be the effect or the level left
# Proteus mirabilis [14] = assay: Antibacterial activity against Proteus mirabilis assessed as percent cumulative susceptible isolates at minimum inhibitory concentration of 1 ug/ml by CLSI broth microdilution method; parameters: scale not given: the % may be the effect or the level left
# [15] = test system: Stenotrophomonas maltophilia; assay: Antibacterial activity against Stenotrophomonas maltophilia assessed as percent cumulative susceptible isolates at minimum inhibitory concentration of […] by CLSI broth microdilution method; parameters: scale not given: the % may be the effect or the level left
# Enterococcus faecalis [16] = assay: Antibacterial activity against Enterococcus faecalis assessed as percent cumulative susceptible isolates at minimum inhibitory concentration of 128 ug/ml by CLSI broth microdilution method; parameters: scale not given: the % may be the effect or the level left
# Streptococcus pneumoniae [17] = assay: Antibacterial activity against Streptococcus pneumoniae assessed as percent cumulative susceptible isolates at minimum inhibitory concentration of […] by CLSI broth microdilution method; parameters: scale not given: the % may be the effect or the level left
# Enterococcus faecalis [18] = assay: Antibacterial activity against Enterococcus faecalis assessed as percent cumulative susceptible isolates at minimum inhibitory concentration of 0.5 ug/ml by CLSI broth microdilution method; parameters: scale not given: the % may be the effect or the level left
# Streptococcus pneumoniae [19] = assay: Antibacterial activity against Streptococcus pneumoniae assessed as percent cumulative susceptible isolates at minimum inhibitory concentration of <=0.008 ug/ml by CLSI broth microdilution method; parameters: scale not given: the % may be the effect or the level left
# Pseudomonas aeruginosa [20] = assay: Antibacterial activity against Pseudomonas aeruginosa assessed as percent cumulative susceptible isolates at minimum inhibitory concentration of >=[…] by CLSI broth microdilution method; parameters: scale not given: the % may be the effect or the level left
# Klebsiella oxytoca = assay: Antibacterial activity against Klebsiella oxytoca assessed as percent cumulative susceptible isolates at minimum inhibitory concentration of 1 ug/ml by CLSI broth microdilution method; parameters: scale not given: the % may be the effect or the level left
# Staphylococcus aureus [21] = assay: Antibacterial activity against Levofloxacin-susceptible Staphylococcus aureus assessed as percent cumulative susceptible isolates at minimum inhibitory concentration of 0.03 ug/ml by CLSI broth microdilution method; parameters: scale not given: the % may be the effect or the level left
# Staphylococcus aureus [22] = assay: Antibacterial activity against hospital-associated methicillin-resistant Staphylococcus aureus assessed as percent cumulative susceptible isolates at minimum inhibitory concentration of 4 ug/ml by CLSI broth microdilution method; parameters: scale not given: the % may be the effect or the level left
# [23] = Ratio of fAUC (0 to 24 hrs) in in vitro PK/PD model at 750 mg to MIC for community-associated methicillin-resistant Staphylococcus aureus
# Escherichia coli = assay: Antibacterial activity against Escherichia coli assessed as percent cumulative susceptible isolates at minimum inhibitory concentration of >=[…] by CLSI broth microdilution method; parameters: scale not given: the % may be the effect or the level left
# Enterobacter cloacae [24] = assay: Antibacterial activity against Enterobacter cloacae assessed as percent cumulative susceptible isolates at minimum inhibitory concentration of 2 ug/ml by CLSI broth microdilution method; parameters: scale not given: the % may be the effect or the level left
# Streptococcus pneumoniae [25] = assay: Antibacterial activity against Streptococcus pneumoniae assessed as percent cumulative susceptible isolates at minimum inhibitory concentration of 0.5 ug/ml by CLSI broth microdilution method; parameters: scale not given: the % may be the effect or the level left
# [26] = test system: Staphylococcus epidermidis; assay: Antibacterial activity against methicillin-susceptible Staphylococcus epidermidis assessed as percent cumulative susceptible isolates at minimum inhibitory concentration of 8 ug/ml by CLSI broth microdilution method; parameters: scale not given: the % may be the effect or the level left
# Streptococcus pneumoniae [27] = assay: Antibacterial activity against Streptococcus pneumoniae assessed as percent cumulative susceptible isolates at minimum inhibitory concentration of 2 ug/ml by CLSI broth microdilution method; parameters: scale not given: the % may be the effect or the level left
# Streptococcus pneumoniae [28] = assay: Antibacterial activity against Streptococcus pneumoniae assessed as percent cumulative susceptible isolates at minimum inhibitory concentration of 32 ug/ml by CLSI broth microdilution method; parameters: scale not given: the % may be the effect or the level left; how it was run: as §1
# [29] = test system: Staphylococcus epidermidis; assay: Antibacterial activity against methicillin-susceptible Staphylococcus epidermidis assessed as percent cumulative susceptible isolates at minimum inhibitory concentration of 32 ug/ml by CLSI broth microdilution method; parameters: scale not given: the % may be the effect or the level left; how it was run: as §1
# Streptococcus pneumoniae [30] = assay: Antibacterial activity against Streptococcus pneumoniae assessed as percent cumulative susceptible isolates at minimum inhibitory concentration of 8 ug/ml by CLSI broth microdilution method; parameters: scale not given: the % may be the effect or the level left
# Streptococcus pneumoniae [31] = assay: Antibacterial activity against penicillin-resistant Streptococcus pneumoniae assessed as percent cumulative susceptible isolates at minimum inhibitory concentration of 0.5 ug/ml by CLSI broth microdilution method; parameters: scale not given: the % may be the effect or the level left
# Staphylococcus aureus [32] = assay: Antibacterial activity against community-associated methicillin-resistant Staphylococcus aureus assessed as percent cumulative susceptible isolates at minimum inhibitory concentration of 8 ug/ml by CLSI broth microdilution method; parameters: scale not given: the % may be the effect or the level left; how it was run: as §1
# Proteus mirabilis [33] = assay: Antibacterial activity against Proteus mirabilis assessed as percent cumulative susceptible isolates at minimum inhibitory concentration of 8 ug/ml by CLSI broth microdilution method; parameters: scale not given: the % may be the effect or the level left
compound,measurement,setting,value
COc1c(N2C[C@@H](C)C[C@H](N)C2)ccc2c(=O)c(C(=O)O)cn(C3CC3)c12 [NEMONOXACIN],Activity,Staphylococcus aureus [1],30.5%
same,Activity,Klebsiella pneumoniae [2],1%
same,Activity,Staphylococcus aureus [3],16%
same,Activity,[4],11.1%
same,Activity,Enterobacter cloacae [5],90.3%
same,Activity,Staphylococcus aureus [6],18.2%
same,RatioAUC/MIC,[7],393
same,Activity,Enterococcus faecium,44.7%
same,Activity,[8],93%
same,RatioAUC/MIC,[9],> 393
same,Activity,Staphylococcus aureus [10],5.6%
same,Activity,Staphylococcus aureus [11],76.2%
same,Activity,Pseudomonas aeruginosa [12],78.1%
same,Activity,Klebsiella pneumoniae [13],0.5%
same,Activity,Proteus mirabilis [14],75.8%
same,Activity,[15],3.8%
same,Activity,Enterococcus faecalis [16],100%
same,Activity,Streptococcus pneumoniae [17],91%
same,Activity,Enterococcus faecalis [18],70.4%
same,Activity,Streptococcus pneumoniae [19],19.2%
same,Activity,Pseudomonas aeruginosa [20],100%
same,Activity,Klebsiella oxytoca,100%
same,Activity,Staphylococcus aureus [21],78.3%
same,Activity,Staphylococcus aureus [22],57.6%
same,RatioAUC/MIC,[23],98
same,Activity,Escherichia coli,100%
C[C@H]1COc2c(N3CCN(C)CC3)c(F)cc3c(=O)c(C(=O)O)cn1c23.C[C@H]1COc2c(N3CCN(C)CC3)c(F)cc3c(=O)c(C(=O)O)cn1c23.O [LEVOFLOXACIN],Activity,Enterobacter cloacae [24],93.1%
same,Activity,Streptococcus pneumoniae [25],69.3%
same,Activity,[26],76.7%
same,Activity,Streptococcus pneumoniae [27],99.4%
same,Activity,Streptococcus pneumoniae [28],100%
same,Activity,[29],100%
same,Activity,Streptococcus pneumoniae [30],99.5%
same,Activity,Streptococcus pneumoniae [31],53.1%
same,Activity,Staphylococcus aureus [32],96%
same,Activity,Proteus mirabilis [33],97%
